In ChEMBL document CHEMBL1138832, “N2-substituted O6-cyclohexylmethylguanine derivatives: potent inhibitors of cyclin-dependent kinases 1 and 2” (J Med Chem, 2004):

Experiments:
[1] = molecular target: Cyclin-dependent kinase 1/cyclin B (Homo sapiens, UniProt P06493); assay: Inhibitory activity against cyclin-dependent kinase 1-cyclin B.; assay type: protein-complex assay
Outline: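 CDK1/cyclin B1 enzyme from starfish (Marthasterias glacialis) oocytes; kinase inhibition assayed by a method from earlier work.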

[2] = molecular target: T1, Cyclin-dependent kinase 2/cyclin A (Homo sapiens, UniProt P24941); assay: Inhibition of cyclin-dependent kinase 2-cyclin A3 (CDK2); assay type: protein-complex assay
[3] = molecular target: T2, Cyclin-dependent kinase 2/cyclin A (Homo sapiens) (UniProt P24941+P20248+P78396); assay: Inhibition of cyclin-dependent kinase 2/Cyclin A3 at 10 uM; assay type: protein-complex assay
Outline: (§1)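 Human CDK2/cyclin A kinase inhibition assay run by an earlier-published method. Solubility limited the highest concentration that could be tested to 10 µM.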

[4] = test system: Cyclin-dependent kinase 1/cyclin B (starfish); assay: Inhibition of Cyclin-dependent kinase 1-cyclin B at 10 uM; conditions: Asteroidea
[5] = molecular target: T2, Cyclin-dependent kinase 2/cyclin A (Homo sapiens); assay: (§2) Inhibition of Cyclin-dependent kinase 2-Cyclin A3 at 10 uM; assay type: protein-complex assay; outline: as §1
[6] = molecular target: T1, Cyclin-dependent kinase 2/cyclin A; assay: as §2; assay type: protein-complex assay; outline: as §1
[7] = molecular target: Cyclin-dependent kinase 1/cyclin B (starfish); assay: Inhibition of Cyclin-dependent kinase 1-cyclin B at 10 uM
[8] = molecular target: Cyclin-dependent kinase 1/cyclin B (Homo sapiens) (UniProt P06493+P14635+Q8WWL7+O95067); assay: Inhibition of cyclin-dependent kinase 1/Cyclin B at 10 uM; assay type: protein-complex assay; conditions: Marthasterias glacialis
Outline: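 Starfish (Marthasterias glacialis) oocyte CDK1/cyclin B1 kinase inhibition assay run by an earlier-published method. Solubility limited the highest concentration that could be tested to 10 µM.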

[9] = molecular target: T1, Cyclin-dependent kinase 2/cyclin A; assay: Inhibition of Cyclin-dependent kinase 2-Cyclin A3 at 100 uM; assay type: protein-complex assay
[10] = molecular target: Cyclin-dependent kinase 1/cyclin B (starfish); assay: Inhibition of Cyclin-dependent kinase 1-cyclin B at 100 uM

Question: For C[S+]([O-])c1ccc(Nc2nc(OCC3CCCCC3)c3[nH]cnc3n2)cc1 (stereo unspecified), which IC50 [1] is on record?
Answer: The IC50 was 200 nM.

Question: With CSc1cccc(Nc2nc(OCC3CCCCC3)c3nc[nH]c3n2)c1 as the compound, how does the IC50 [1] read?
Answer: Its IC50 is 2400 nM.

Question: With OCc1cccc(Nc2nc(OCC3CCCCC3)c3[nH]cnc3n2)c1 as the compound, how does the IC50 [1] read?
Answer: The IC50 was 300 nM.

Question: For Clc1cc(Cl)cc(Nc2nc(OCC3CCCCC3)c3[nH]cnc3n2)c1, which IC50 [1] is on record?
Answer: The IC50 was 13000 nM.

Question: What about the IC50 [2] of the same compound?
Answer: Its IC50 is 12000 nM.

Question: For CC(C)[C@H](CO)Nc1nc(OCC2CCCCC2)c2[nH]cnc2n1, which inhibition [3] is on record?
Answer: The inhibition was 20%.

Question: What about the inhibition [4] of the same compound?
Answer: The inhibition was 2%.

Question: What does the source list for CC(C)Nc1nc(OCC2CCCCC2)c2[nH]cnc2n1?
Answer: IC50 [1]: 2000 nM; IC50 [2]: 1200 nM

Question: How did the IC50 [1] turn out when COc1cc(Nc2nc(OCC3CCCCC3)c3[nH]cnc3n2)ccc1S(N)(=O)=O was run?
Answer: Its IC50 is 103 nM.

Question: CCNc1nc(OCC2CCCCC2)c2[nH]cnc2n1 was tested. Which IC50 [1] did it give?
Answer: The IC50 was 3300 nM.

Question: What about the IC50 [2] of the same compound?
Answer: Its IC50 is 2800 nM.

Question: Which IC50 [1] does the source give for CNc1nc(OCC2CCCCC2)c2[nH]cnc2n1 here?
Answer: The IC50 was 5300 nM.

Question: And the IC50 [2]?
Answer: Its IC50 is 5000 nM.

Question: Which inhibition [5] does the source give for CN(C)c1nc(OCC2CCCCC2)c2[nH]cnc2n1 here?
Answer: The inhibition was 31%.

Question: What about the inhibition [4] of the same compound?
Answer: Its inhibition is 27%.

Question: Which results are given for OCCNc1nc(OCC2CCCCC2)c2[nH]cnc2n1?
Answer: IC50 [1]: 3200 nM; IC50 [2]: 2800 nM

Question: COc1ccc(Nc2nc(OCC3CCCCC3)c3[nH]cnc3n2)cc1 was tested. Which IC50 [1] did it give?
Answer: The IC50 was 790 nM.

Question: What does the source list for CSc1ccc(Nc2nc(OCC3CCCCC3)c3[nH]cnc3n2)cc1?
Answer: inhibition [5]: 18%; inhibition [4]: 10%

Question: For COC(=O)c1ccc(Nc2nc(OCC3CCCCC3)c3nc[nH]c3n2)cc1, which IC50 [6] is on record?
Answer: Its IC50 is 25000 nM.

Question: And the IC50 [7]?
Answer: Its IC50 is 66000 nM.

Question: With Fc1cccc(Nc2nc(OCC3CCCCC3)c3[nH]cnc3n2)c1 as the compound, how does the inhibition [5] read?
Answer: The inhibition was 62%.

Question: And the inhibition [4]?
Answer: Its inhibition is 69%.

Question: With Fc1ccc(Nc2nc(OCC3CCCCC3)c3[nH]cnc3n2)cc1Cl as the compound, how does the inhibition [5] read?
Answer: The inhibition was 68%.

Question: What about the inhibition [4] of the same compound?
Answer: The inhibition was 73%.

Question: Which results are given for NC(=O)Cc1ccc(Nc2nc(OCC3CCCCC3)c3nc[nH]c3n2)cc1?
Answer: IC50 [1]: 140 nM; IC50 [2]: 130 nM

Question: For NS(=O)(=O)c1ccc(CNc2nc(OCC3CCCCC3)c3[nH]cnc3n2)s1, which IC50 [1] is on record?
Answer: The IC50 was 5700 nM.

Question: And the IC50 [2]?
Answer: The IC50 was 5000 nM.

Question: For CNC(=O)c1ccc(Nc2nc(OCC3CCCCC3)c3nc[nH]c3n2)cc1, which IC50 [1] is on record?
Answer: The IC50 was 400 nM.

Question: And the IC50 [2]?
Answer: Its IC50 is 200 nM.

Question: For Brc1cccc(Nc2nc(OCC3CCCCC3)c3[nH]cnc3n2)c1, which IC50 [1] is on record?
Answer: Its IC50 is 5300 nM.

Question: Which IC50 [1] does the source give for NS(=O)(=O)c1ccc(NNc2nc(OCC3CCCCC3)c3[nH]cnc3n2)cc1 here?
Answer: Its IC50 is 8900 nM.

Question: And the IC50 [2]?
Answer: The IC50 was 4300 nM.

Question: Which IC50 [1] does the source give for CNS(=O)(=O)c1ccc(Nc2nc(OCC3CCCCC3)c3nc[nH]c3n2)cc1 here?
Answer: The IC50 was 9 nM.

Question: What does the source list for CCc1cccc(Nc2nc(OCC3CCCCC3)c3[nH]cnc3n2)c1?
Answer: inhibition [8]: 32%; IC50 [1]: 37000 nM; IC50 [2]: 52000 nM; inhibition [5]: 37%

Question: Which IC50 [1] does the source give for O=C(O)c1ccc(Nc2nc(OCC3CCCCC3)c3nc[nH]c3n2)cc1 here?
Answer: The IC50 was 1000 nM.

Question: What about the IC50 [2] of the same compound?
Answer: The IC50 was 800 nM.

Question: With NS(=O)(=O)c1cccc(Nc2nc(OCC3CCCCC3)c3nc[nH]c3n2)c1 as the compound, how does the IC50 [1] read?
Answer: Its IC50 is 240 nM.

Question: What does the source list for Fc1ccc(Nc2nc(OCC3CCCCC3)c3[nH]cnc3n2)cc1?
Answer: inhibition [5]: 27%; inhibition [4]: 20%

Question: Which IC50 [9] does the source give for COc1ccc(Oc2nc(OCC3CCCCC3)c3[nH]cnc3n2)cc1 here?
Answer: Its IC50 is 42000 nM.

Question: And the IC50 [10]?
Answer: The IC50 was 10000 nM.

Question: How did the IC50 [1] turn out when N#CCc1ccc(Nc2nc(OCC3CCCCC3)c3[nH]cnc3n2)cc1 was run?
Answer: Its IC50 is 300 nM.

Question: Fc1nc(OCC2CCCCC2)c2[nH]cnc2n1 was tested. Which inhibition [5] did it give?
Answer: The inhibition was 4%.

Question: What about the inhibition [4] of the same compound?
Answer: The inhibition was 7%.

Question: With CN(C)S(=O)(=O)c1ccc(Nc2nc(OCC3CCCCC3)c3nc[nH]c3n2)cc1 as the compound, how does the IC50 [1] read?
Answer: The IC50 was 77 nM.

Question: For COc1cccc(Nc2nc(OCC3CCCCC3)c3[nH]cnc3n2)c1, which IC50 [1] is on record?
Answer: The IC50 was 2200 nM.

Question: For c1ccc(Nc2nc(OCC3CCCCC3)c3nc[nH]c3n2)cc1, which IC50 [1] is on record?
Answer: Its IC50 is 1600 nM.

Question: Which inhibition [5] does the source give for CC(C)[C@@H](CO)Nc1nc(OCC2CCCCC2)c2[nH]cnc2n1 here?
Answer: The inhibition was 19%.

Question: And the inhibition [4]?
Answer: Its inhibition is 1%.

Question: How did the inhibition [5] turn out when CC[C@H](CO)Nc1nc(OCC2CCCCC2)c2[nH]cnc2n1 was run?
Answer: Its inhibition is 62%.

Question: What about the inhibition [4] of the same compound?
Answer: The inhibition was 43%.

Question: With CN(C)C(=O)c1ccc(Nc2nc(OCC3CCCCC3)c3[nH]cnc3n2)cc1 as the compound, how does the IC50 [1] read?
Answer: Its IC50 is 600 nM.

Question: How did the IC50 [1] turn out when CC(=O)c1ccc(Nc2nc(OCC3CCCCC3)c3[nH]cnc3n2)cc1 was run?
Answer: The IC50 was 500 nM.

Question: Which results are given for Clc1nc(OCC2CCCCC2)c2[nH]cnc2n1?
Answer: inhibition [5]: 5%; inhibition [4]: 6%

Question: Which results are given for CC[C@@H](CO)Nc1nc(OCC2CCCCC2)c2[nH]cnc2n1?
Answer: inhibition [5]: 52%; inhibition [4]: 29%

Question: How did the IC50 [1] turn out when c1csc(CNc2nc(OCC3CCCCC3)c3[nH]cnc3n2)c1 was run?
Answer: Its IC50 is 700 nM.

Question: What about the IC50 [2] of the same compound?
Answer: Its IC50 is 1700 nM.
